# What was measured:
# RAW264.7 [1] = assay: Antiinflammatory activity in mouse RAW264.7 cells assessed as inhibition of LPS-induced NO production incubated for 24 hrs by Griess reagent based assay; format: functional, cell-based; details: for IC50: RAW264.7, 24 h
# Summary of the method: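 RAW264.7 (ATCC) grown in DMEM + 10% FBS, 37 °C, 5% CO2. Cells at 1 × 10^5/well treated with compound or dexamethasone at 1.25, 2.5, 5, 10, 20 μM in triplicate, then stimulated with LPS 100 ng/mL for 24 h. Supernatant nitrite measured with Griess reagent, absorbance 550 nm; IC50 from concentration series.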
# RAW264.7 [2] = assay: Cytotoxicity against mouse RAW264.7 cells assessed as reduction in cell viability up to 20 uM incubated for 24 hrs by MTT assay; format: toxicity, cell-based; details: raw264.7, 24 h
# Summary of the method: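 Viability read by MTT in parallel with the NO assay: RAW264.7 at 1 × 10^5/well, compound at 1.25–20 μM in triplicate, LPS 100 ng/mL for 24 h.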
# RAW264.7 [3] = assay: Antiinflammatory activity in mouse RAW264.7 cells assessed as inhibition of LPS-induced iNOS protein expression incubated for 24 hrs by Western blot analysis; format: functional, cell-based; details: dose 5-20 µM
# Summary of the method: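 Cells seeded at 5 × 10^5/well, exposed to compound at 10, 20, 40 μM or dexamethasone 5 μM, then LPS 0.5 μg/mL for 24 h. RIPA lysates run on 8% SDS-PAGE, transferred to PVDF. Probed overnight at 4 °C for iNOS with GAPDH as loading control, then secondary antibody 1 h at room temperature.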
IC50 (RAW264.7 [1]) [µM],Compound,Activity (RAW264.7 [2]),inhibition (RAW264.7 [1]),inhibition (RAW264.7 [3])
9.75,C=C1C(=O)O[C@@H]2C[C@]3(C)C(CC[C@@H](C)OC(=O)CCCCCCCCO)[C@@H]3C[C@H]12 (stereo not given in full),Non-Toxic,–,–
9.87,C=C1C(=O)O[C@@H]2C[C@]3(C)[C@@H](CC[C@@H](C)OC(=O)CCCCCCCCC(O)CCCCCCO)[C@@H]3C[C@H]12 (stereo not given in full),Non-Toxic,–,–
11.6,C=C1C(=O)O[C@@H]2C[C@]3(C)[C@@H](CC[C@@H](C)OC(=O)CCCC[C@@H](O)/C=C/[C@@H](O)[C@H](O)CCCCCCCC)[C@@H]3C[C@H]12,Non-Toxic,–,–
9.35,C=C1C(=O)O[C@@H]2C[C@]3(C)C(CC[C@@H](C)OC(=O)CCCCCCCC(=O)O)[C@@H]3C[C@H]12 (stereo not given in full),Non-Toxic,–,–
> 20,C=C1C(=O)O[C@@H]2C[C@]3(C)[C@@H](CC[C@@H](C)OC(=O)CCCCCCCCCCCCCCC)[C@@H]3C[C@H]12,Non-Toxic,–,–
8.52,C[C@@H]1C[C@H]2[C@@H]3CCC4=CC(=O)C=C[C@]4(C)[C@@]3(F)[C@@H](O)C[C@]2(C)[C@@]1(O)C(=O)CO [DEXAMETHASONE],–,–,–
9.15,C=C1C(=O)O[C@@H]2C[C@]3(C)[C@@H](CC[C@@H](C)OC(=O)CC4CCC(=O)C=C4C)[C@@H]3C[C@H]12 (stereo not given in full),Non-Toxic,Dose-Dependent Effect,Dose-Dependent Effect
11.8,C=C1C(=O)O[C@@H]2C[C@]3(C)[C@@H](CC[C@@H](C)OC(=O)CCCC[C@H](O)/C=C/[C@@H](O)[C@H](O)CCCCCCCC)[C@@H]3C[C@H]12,Non-Toxic,–,–
15.1,C=C1C(=O)O[C@@H]2C[C@]3(C)[C@@H](CC[C@@H](C)OC(=O)CCCCCCC[C@H]4OC(=O)C[C@H]4O)[C@@H]3C[C@H]12,Non-Toxic,–,–
5.82,C=C1C(=O)O[C@@H]2C[C@]3(C)[C@@H](CC[C@@H](C)OC(=O)Cc4ccc(O)cc4C)[C@@H]3C[C@H]12,Non-Toxic,Dose-Dependent Effect,Dose-Dependent Effect
5.64,C=C1C(=O)O[C@@H]2C[C@]3(C)[C@@H](CC[C@@H](C)OC(C)=O)[C@@H]3C[C@H]12,Non-Toxic,Dose-Dependent Effect,Dose-Dependent Effect
> 20,C=C1C(=O)O[C@@H]2C[C@]3(C)[C@@H](CC[C@@H](C)OC(=O)CCCCCCC/C=C/C/C=C/CCCCC)[C@@H]3C[C@H]12,Non-Toxic,–,–
8.67,C=C1C(=O)O[C@@H]2C[C@]3(C)[C@@H](CC[C@@H](C)OC(=O)CCCCCCC[C@@H]4OC(=O)C[C@H]4O)[C@@H]3C[C@H]12,Non-Toxic,Dose-Dependent Effect,Dose-Dependent Effect
> 20,C=C1C(=O)O[C@@H]2C[C@]3(C)C(CC[C@@H](C)OC(=O)C[C@@H](O)CCCCCCCCCCCCCC)[C@@H]3C[C@H]12 (stereo not given in full),Non-Toxic,–,–
